Laboratory results taken from ChEMBL document CHEMBL2150994, “Design, synthesis, and pharmacological evaluation of glutamate carboxypeptidase II (GCPII) inhibitors based on thioalkylbenzoic acid scaffolds” (J Med Chem, 2012).
One block for each molecule: values may come before it. Activity calls are given as the source filed them. No cut-off for these calls is given here.

Legend:
[1] = molecular target: Glutamate carboxypeptidase 2 (Homo sapiens, UniProt Q04609); experiment: Inhibition of human recombinant GCP2 using N-acetyl-L-aspartyl-[3H]-L-glutamate as substrate by microplate assay
Sequence of Glutamate carboxypeptidase 2 (Q04609 whole entry): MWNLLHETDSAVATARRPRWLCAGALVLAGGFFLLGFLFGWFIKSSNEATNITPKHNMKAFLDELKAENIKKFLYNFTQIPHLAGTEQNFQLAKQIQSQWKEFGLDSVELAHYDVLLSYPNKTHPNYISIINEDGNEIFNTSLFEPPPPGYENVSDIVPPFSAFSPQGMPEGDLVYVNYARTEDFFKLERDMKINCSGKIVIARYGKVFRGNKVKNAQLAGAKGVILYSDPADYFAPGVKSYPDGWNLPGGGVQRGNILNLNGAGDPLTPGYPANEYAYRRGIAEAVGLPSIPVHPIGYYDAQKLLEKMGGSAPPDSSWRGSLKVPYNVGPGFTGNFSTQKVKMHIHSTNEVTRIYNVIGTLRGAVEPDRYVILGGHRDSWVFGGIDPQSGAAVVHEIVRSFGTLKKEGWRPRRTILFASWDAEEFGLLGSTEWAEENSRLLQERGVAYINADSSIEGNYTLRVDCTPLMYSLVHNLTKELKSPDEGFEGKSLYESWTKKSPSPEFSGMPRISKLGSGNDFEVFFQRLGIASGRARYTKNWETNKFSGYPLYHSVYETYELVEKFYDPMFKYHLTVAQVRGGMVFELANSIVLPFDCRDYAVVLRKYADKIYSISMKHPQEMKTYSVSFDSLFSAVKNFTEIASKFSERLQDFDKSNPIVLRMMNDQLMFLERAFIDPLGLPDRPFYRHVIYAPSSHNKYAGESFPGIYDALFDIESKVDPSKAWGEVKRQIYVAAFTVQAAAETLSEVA
Summary of the method: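 Radiometric enzyme assay using purified human recombinant GCPII with N-acetyl-L-aspartyl-[3H]-L-glutamate as substrate. IC50 was determined.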

[2] = molecular target: Voltage-gated inwardly rectifying potassium channel KCNH2 (Homo sapiens, UniProt Q12809); experiment: Inhibition of human ERG upto 100 uM
Sequence of Voltage-gated inwardly rectifying potassium channel KCNH2 (Q12809 whole entry): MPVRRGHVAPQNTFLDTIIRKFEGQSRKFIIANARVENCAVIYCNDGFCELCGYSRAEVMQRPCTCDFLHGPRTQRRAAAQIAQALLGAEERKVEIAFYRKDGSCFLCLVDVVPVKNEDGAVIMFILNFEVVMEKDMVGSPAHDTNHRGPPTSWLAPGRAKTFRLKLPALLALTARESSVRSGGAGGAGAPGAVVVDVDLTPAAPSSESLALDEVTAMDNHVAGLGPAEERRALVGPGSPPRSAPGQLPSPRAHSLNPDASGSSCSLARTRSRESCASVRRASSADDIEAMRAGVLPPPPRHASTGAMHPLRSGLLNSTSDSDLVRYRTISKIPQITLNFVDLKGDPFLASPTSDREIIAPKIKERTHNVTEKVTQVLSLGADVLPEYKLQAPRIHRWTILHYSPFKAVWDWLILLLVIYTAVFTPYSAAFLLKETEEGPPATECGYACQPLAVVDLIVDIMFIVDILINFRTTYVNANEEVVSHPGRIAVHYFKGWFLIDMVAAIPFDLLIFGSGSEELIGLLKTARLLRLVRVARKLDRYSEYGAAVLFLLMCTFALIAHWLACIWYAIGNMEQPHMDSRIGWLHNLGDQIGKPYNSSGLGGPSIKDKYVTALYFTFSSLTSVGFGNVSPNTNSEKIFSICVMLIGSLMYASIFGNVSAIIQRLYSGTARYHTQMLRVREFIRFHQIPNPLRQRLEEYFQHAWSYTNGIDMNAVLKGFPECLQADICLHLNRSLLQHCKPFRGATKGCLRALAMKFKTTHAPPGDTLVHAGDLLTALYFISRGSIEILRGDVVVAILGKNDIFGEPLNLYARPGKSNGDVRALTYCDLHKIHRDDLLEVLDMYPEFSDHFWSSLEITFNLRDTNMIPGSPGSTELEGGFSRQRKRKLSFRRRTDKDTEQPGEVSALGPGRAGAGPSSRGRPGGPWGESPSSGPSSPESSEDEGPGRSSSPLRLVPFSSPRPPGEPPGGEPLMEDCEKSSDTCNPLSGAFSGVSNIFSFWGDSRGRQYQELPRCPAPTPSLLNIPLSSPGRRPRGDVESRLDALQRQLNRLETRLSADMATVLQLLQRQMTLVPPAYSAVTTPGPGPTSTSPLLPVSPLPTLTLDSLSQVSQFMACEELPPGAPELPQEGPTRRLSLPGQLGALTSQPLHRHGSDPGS
Summary of the method: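 hERG channel assay run by an external contractor, with compound tested at concentrations up to 100 μM.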

[3] = Cmax in fasted rat at 10 mg/kg, po; format: ADME, organism-based; design: dose 10 mg/kg, route oral; details: in vivo
Summary of the method: (§1)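 Fasted rats dosed at 10 mg/kg intravenously (n = 4) or orally (n = 9). Plasma was sampled and the pharmacokinetic parameters Cmax, Tmax, AUCinf, CL/F, terminal t1/2 and oral bioavailability F were derived. Values are given as mean ± deviation for each route.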

[4] = Apparent oral clearance in fasted rat at 10 mg/kg, iv; format: ADME, organism-based; design: dose 10 mg/kg, route oral; details: in vivo; summary of the method: as §1
Salmonella typhimurium [5] = experiment: Mutagenic activity in Salmonella typhimurium TA1537 by Ames test in presence of S9 fraction; format: toxicity, organism-based; details: salmonella enterica subsp. enterica serovar typhimurium
Salmonella typhimurium [6] = experiment: Mutagenic activity in Salmonella typhimurium TA100 by Ames test in absence of S9 fraction; format: toxicity, organism-based; details: salmonella enterica subsp. enterica serovar typhimurium
Salmonella typhimurium [7] = experiment: Mutagenic activity in Salmonella typhimurium TA100 by Ames test in presence of S9 fraction; format: toxicity, organism-based; details: salmonella enterica subsp. enterica serovar typhimurium
Rattus norvegicus = experiment: Antinociceptive activity in rat chronic constriction injury neuropathic pain model assessed as reduction of thermal hyperalgesia at 0.1 mg/kg/day measured on day 8 and 12 relative to vehicle-treated control; format: functional, organism-based
Summary of the method: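 Rat chronic constriction injury model of neuropathic pain, after Bennett. Dosing was oral at 0.1 mg kg-1 day-1 against vehicle-treated controls. Read-out was thermal hyperalgesia on days 8 and 12, with significance at p < 0.05.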

[8] = Inhibition of kainate receptor at 10 uM
Summary of the method: (§2)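 Outsourced receptor binding and enzyme panel, covering NMDA receptor (agonist, glycine, phencyclidine and polyamine sites), AMPA, kainate, strychnine-sensitive glycine receptor and kidney-type glutaminase. Percent inhibition was measured at 10 μM, with glutaminase tested up to 100 μM.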

Liver [9] = experiment: Metabolic stability in mouse liver microsomes after 2 hrs; format: ADME, Microsome
Summary of the method: (§3)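 Compound was incubated with liver microsomes from mouse, rat, dog, monkey and human for 2 h. Metabolism was assessed by detection of compound turnover.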

[10] = Inhibition of NMDA receptor at 10 uM; summary of the method: as §2
Salmonella typhimurium [11] = experiment: Mutagenic activity in Salmonella typhimurium TA1535 by Ames test in absence of S9 fraction; format: toxicity, organism-based; details: salmonella enterica subsp. enterica serovar typhimurium
[12] = AUC (0 to infinity) in fasted rat at 10 mg/kg, iv; format: ADME, organism-based; design: time infinity, dose 10 mg/kg, route intravenous; details: plasma; summary of the method: as §1
Liver microsomes [13] = experiment: Metabolic stability in rat liver microsomes after 2 hrs; format: ADME, Microsome; summary of the method: as §3
[14] = Terminal half life in fasted rat at 10 mg/kg, iv; format: ADME, organism-based; design: dose 10 mg/kg, route intravenous; details: in vivo, read-out: beta t1/2 (converted); summary of the method: as §1
Liver [15] = experiment: Metabolic stability in dog liver microsomes after 2 hrs; format: ADME, Canis lupus familiaris, Microsome; summary of the method: as §3
[16] = Inhibition of NMDA receptor phencyclidine binding site at 10 uM; summary of the method: as §2
[17] = Inhibition of NMDA receptor polyamine binding site at 10 uM; summary of the method: as §2
Salmonella typhimurium [18] = experiment: Mutagenic activity in Salmonella typhimurium TA98 by Ames test in presence of S9 fraction; format: toxicity, organism-based; details: salmonella enterica subsp. enterica serovar typhimurium
[19] = Inhibition of NMDA receptor glycine binding site at 10 uM; summary of the method: as §2
Salmonella typhimurium [20] = experiment: Mutagenic activity in Salmonella typhimurium TA98 by Ames test in absence of S9 fraction; format: toxicity, organism-based; details: salmonella enterica subsp. enterica serovar typhimurium
[21] = Tmax in fasted rat at 10 mg/kg, po; format: ADME, organism-based; design: dose 10 mg/kg, route oral; details: in vivo; summary of the method: as §1
[22] = AUC (0 to infinity) in fasted rat at 10 mg/kg, po; format: ADME, organism-based; design: time infinity, dose 10 mg/kg, route oral; details: plasma; summary of the method: as §1
[23] = Oral bioavailability in fasted rat at 10 mg/kg; format: ADME, organism-based; details: in vivo; summary of the method: as §1
[24] = Inhibition of strychnine-sensitive glycine receptor at 10 uM; summary of the method: as §2
Salmonella typhimurium [25] = experiment: Mutagenic activity in Salmonella typhimurium TA1537 by Ames test in absence of S9 fraction; format: toxicity, organism-based; details: salmonella enterica subsp. enterica serovar typhimurium
[26] = Metabolic stability in monkey liver microsomes after 2 hrs; format: ADME, Macaca mulatta, Microsome; details: rhesus monkey; summary of the method: as §3
Salmonella typhimurium [27] = experiment: Mutagenic activity in Salmonella typhimurium TA1535 by Ames test in presence of S9 fraction; format: toxicity, organism-based; details: salmonella enterica subsp. enterica serovar typhimurium
Liver microsomes [28] = experiment: Metabolic stability in human liver microsomes after 2 hrs; format: ADME, Microsome; summary of the method: as §3
[29] = Inhibition of AMPA receptor at 10 uM; summary of the method: as §2
[30] = Apparent oral clearance in fasted rat at 10 mg/kg; format: ADME, organism-based; design: dose 10 mg/kg, route oral; details: in vivo; summary of the method: as §1
[31] = Terminal half life in fasted rat at 10 mg/kg, po; format: ADME, organism-based; design: dose 10 mg/kg, route oral; details: in vivo, read-out: beta t1/2 (converted); summary of the method: as §1
[32] = molecular target: T1, Glutaminase kidney isoform, mitochondrial (Homo sapiens) (UniProt O94925); experiment: Inhibition of glutaminase kidney isoform at 100 uM
T1 sequence (whole entry): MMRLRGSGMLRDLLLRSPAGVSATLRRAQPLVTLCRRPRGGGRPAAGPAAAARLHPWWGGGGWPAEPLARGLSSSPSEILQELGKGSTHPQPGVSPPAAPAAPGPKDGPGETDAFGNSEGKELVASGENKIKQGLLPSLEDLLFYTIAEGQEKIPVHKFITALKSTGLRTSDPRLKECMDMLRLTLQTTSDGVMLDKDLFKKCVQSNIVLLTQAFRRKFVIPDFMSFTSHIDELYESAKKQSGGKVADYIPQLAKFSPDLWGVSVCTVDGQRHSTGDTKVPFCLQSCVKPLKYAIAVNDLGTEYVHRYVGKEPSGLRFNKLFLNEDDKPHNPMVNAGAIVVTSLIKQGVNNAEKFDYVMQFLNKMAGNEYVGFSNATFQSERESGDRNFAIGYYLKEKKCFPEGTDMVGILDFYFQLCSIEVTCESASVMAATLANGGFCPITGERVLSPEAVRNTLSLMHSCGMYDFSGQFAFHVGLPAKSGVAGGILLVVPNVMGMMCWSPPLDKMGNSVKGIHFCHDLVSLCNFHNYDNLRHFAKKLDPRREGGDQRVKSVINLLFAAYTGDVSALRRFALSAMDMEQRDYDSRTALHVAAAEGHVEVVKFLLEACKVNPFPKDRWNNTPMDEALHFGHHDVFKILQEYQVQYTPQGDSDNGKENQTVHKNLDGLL

IC50 [1]: 200 nM
Structure (SMILES): O=C(O)c1c(CCS)cccc1OCc1ccccc1

IC50 [1]: 52 nM
Structure (SMILES): O=C(O)c1ccc(-c2ccc(CS)cc2C(=O)O)cc1

IC50 [1]: 1400 nM
Structure (SMILES): O=C(O)c1c(CCS)cccc1-c1ccccc1

IC50 [1]: 1300 nM
Structure (SMILES): O=C(O)c1cccc(CS)c1

IC50 [1]: 41 nM
Structure (SMILES): O=C(O)c1ccccc1COc1ccc(CS)cc1C(=O)O

IC50 [1]: 230 nM
Structure (SMILES): O=C(O)c1ccccc1-c1cccc(CCS)c1C(=O)O

IC50 [1]: 930 nM
Structure (SMILES): O=C(O)c1ccccc1CCS

IC50 [1]: 16 nM
Structure (SMILES): O=C(O)c1ccc(COc2ccc(CS)cc2C(=O)O)cc1

AUC(0-inf) [22]: 1820 ng·h/mL
Structure (SMILES): O=C(O)CCC(CCCS)C(=O)O (centres undefined)

IC50 [1]: 200 nM
Structure (SMILES): O=C(O)c1ccc(COc2cccc(CCS)c2C(=O)O)cc1

Further lines, the molecule ahead of its results:

Structure (SMILES): O=C(O)c1cccc(COc2cccc(CCS)c2C(=O)O)c1
IC50 [1]: 69 nM

Structure (SMILES): O=C(O)c1cccc(-c2ccc(CS)cc2C(=O)O)c1
IC50 [1]: 38 nM

Structure (SMILES): O=C(O)c1ccccc1COc1cccc(CCS)c1C(=O)O
IC50 [1]: 140 nM

Structure (SMILES): O=C(O)c1ccc(-c2cccc(CCS)c2C(=O)O)cc1
IC50 [1]: 7 nM

Structure (SMILES): O=C(O)c1cccc(COc2ccc(CS)cc2C(=O)O)c1
IC50 [1]: 2 nM

Structure (SMILES): O=C(O)c1cccc(-c2cccc(CCS)c2C(=O)O)c1
inhibition (INH) [2]: Not Active
Cmax [3]: 7100 ng/mL
CL/F [4]: 4.45 mL/min/kg
Activity (Salmonella typhimurium [5]): Non-toxic
Activity (Salmonella typhimurium [6]): Non-toxic
Activity (Salmonella typhimurium [7]): Non-toxic
Activity (Rattus norvegicus): Active
inhibition [8]: inactive
Stability (Liver [9]): Stable
inhibition [10]: < 5%
Activity (Salmonella typhimurium [11]): Non-toxic
AUC(0-inf) [12]: 90600 ng·h/mL
Stability (Liver microsomes [13]): Stable
half-life [14]: 3.6 h
Stability (Liver [15]): Stable
inhibition [16]: inactive
inhibition [17]: inactive
Activity (Salmonella typhimurium [18]): Non-toxic
inhibition [19]: 12%
Activity (Salmonella typhimurium [20]): Non-toxic
Tmax [21]: 1.1 h
AUC(0-inf) [22]: 33800 ng·h/mL
bioavailability [23]: 37%
inhibition [24]: inactive
Activity (Salmonella typhimurium [25]): Non-toxic
Stability [26]: Stable
Activity (Salmonella typhimurium [27]): Non-toxic
Stability (Liver microsomes [28]): Stable
inhibition [29]: inactive
CL/F [30]: 5.3 mL/min/kg
half-life [31]: 3.2 h
inhibition [32]: inactive

Structure (SMILES): O=C(O)c1ccccc1-c1ccc(CS)cc1C(=O)O
IC50 [1]: 340 nM

Structure (SMILES): O=C(O)c1cc(CS)ccc1-c1ccccc1
IC50 [1]: 5700 nM
